# According to ChEMBL document CHEMBL2424622, “Development of amino-pyrimidine inhibitors of c-Jun N-terminal kinase (JNK): kinase profiling guided optimization of a 1,2,3-benzotriazole lead” (Bioorg Med Chem Lett, 2013):
# Legend:
# [1] = target: T1, Dual specificity mitogen-activated protein kinase kinase 4 (Homo sapiens) (UniProt P45985); experiment: Competitive binding affinity to MEK4 (unknown origin) at 10 uM in presence of ATP relative to control
# T1 sequence (whole entry): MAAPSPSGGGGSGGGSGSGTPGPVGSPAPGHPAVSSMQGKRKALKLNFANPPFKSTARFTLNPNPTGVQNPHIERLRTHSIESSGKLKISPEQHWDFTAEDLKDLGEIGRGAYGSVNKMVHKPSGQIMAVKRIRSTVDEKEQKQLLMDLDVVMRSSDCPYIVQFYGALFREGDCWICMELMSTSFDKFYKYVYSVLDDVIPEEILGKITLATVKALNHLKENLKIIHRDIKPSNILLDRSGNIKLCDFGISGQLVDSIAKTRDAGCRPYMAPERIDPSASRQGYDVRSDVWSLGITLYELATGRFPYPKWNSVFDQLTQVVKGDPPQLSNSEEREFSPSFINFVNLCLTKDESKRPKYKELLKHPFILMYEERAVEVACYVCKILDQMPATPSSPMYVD
# [2] = target: Mitogen-activated protein kinase kinase kinase 11 (Homo sapiens) (UniProt Q16584); experiment: Competitive binding affinity to MLK3 (unknown origin) at 10 uM in presence of ATP relative to control
# [3] = test system: Epidermal growth factor receptor (Homo sapiens), P00533 [L858R]; experiment: Competitive binding affinity to EGFR L858R mutant (unknown origin) at 10 uM in presence of ATP relative to control
# How it was run: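 In vitro ATP-site competition binding assay, part of profiling against a diverse panel of 128 kinases. Each compound was tested at a single concentration of 10 µM. Kinome selectivity was summarized as S15 selectivity scores.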
# [4] = species: Homo sapiens; experiment: Competitive binding affinity to EGFR L747 to E749 deletion mutant, A750P mutant (unknown origin) at 10 uM in presence of ATP relative to control
# [5] = target: T2, Serine/threonine-protein kinase 17B (Homo sapiens) (UniProt O94768); experiment: Competitive binding affinity to DRAK2 (unknown origin) at 10 uM in presence of ATP relative to control
# T2 sequence (whole entry): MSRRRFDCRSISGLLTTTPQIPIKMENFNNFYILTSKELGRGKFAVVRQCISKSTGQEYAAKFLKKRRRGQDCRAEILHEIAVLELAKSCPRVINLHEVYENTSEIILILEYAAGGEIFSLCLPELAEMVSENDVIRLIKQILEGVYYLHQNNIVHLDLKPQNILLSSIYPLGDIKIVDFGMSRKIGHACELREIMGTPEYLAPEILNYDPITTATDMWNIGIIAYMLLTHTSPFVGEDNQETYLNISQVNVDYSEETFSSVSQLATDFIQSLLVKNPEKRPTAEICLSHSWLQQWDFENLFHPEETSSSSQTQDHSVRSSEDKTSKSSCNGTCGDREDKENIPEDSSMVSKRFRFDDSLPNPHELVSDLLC
# [6] = target: 5'-AMP-activated protein kinase catalytic subunit alpha-2 (Homo sapiens) (UniProt P54646); experiment: Competitive binding affinity to AMPKalpha2 (unknown origin) at 10 uM in presence of ATP relative to control
# How it was run: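 In vitro ATP-site competition binding assay across a diverse panel of 128 kinases, with each compound tested at a single concentration. Kinase binding is expressed relative to control.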
# [7] = target: T3, Tyrosine-protein kinase Tec (Homo sapiens) (UniProt P42680); experiment: Competitive binding affinity to TEC (unknown origin) at 10 uM in presence of ATP relative to control
# T3 sequence (whole entry): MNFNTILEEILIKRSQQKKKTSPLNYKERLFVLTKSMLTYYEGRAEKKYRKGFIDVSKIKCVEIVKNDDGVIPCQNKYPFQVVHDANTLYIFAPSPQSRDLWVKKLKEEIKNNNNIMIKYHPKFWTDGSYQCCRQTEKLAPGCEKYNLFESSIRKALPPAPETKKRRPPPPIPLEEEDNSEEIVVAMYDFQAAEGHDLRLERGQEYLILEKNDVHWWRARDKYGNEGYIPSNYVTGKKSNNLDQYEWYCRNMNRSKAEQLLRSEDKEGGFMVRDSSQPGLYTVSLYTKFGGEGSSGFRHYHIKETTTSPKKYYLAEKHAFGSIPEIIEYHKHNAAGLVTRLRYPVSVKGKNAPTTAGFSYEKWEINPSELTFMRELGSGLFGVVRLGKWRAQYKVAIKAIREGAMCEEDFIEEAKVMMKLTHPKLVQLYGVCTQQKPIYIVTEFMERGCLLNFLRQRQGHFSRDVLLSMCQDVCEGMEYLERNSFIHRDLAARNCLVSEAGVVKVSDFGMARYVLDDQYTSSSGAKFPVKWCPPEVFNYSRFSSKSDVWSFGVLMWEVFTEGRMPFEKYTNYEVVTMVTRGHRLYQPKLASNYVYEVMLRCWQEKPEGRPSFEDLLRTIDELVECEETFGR
# [8] = target: Ribosomal protein S6 kinase alpha-4 (Homo sapiens) (UniProt O75676); experiment: Competitive binding affinity to RPS6KA4 kinase domain 2 (unknown origin) at 10 uM in presence of ATP relative to control
# [9] = target: Proto-oncogene tyrosine-protein kinase receptor Ret (Homo sapiens) (UniProt P07949); experiment: Competitive binding affinity to RET (unknown origin) at 10 uM in presence of ATP relative to control
# Proto-oncogene tyrosine-protein kinase receptor Ret (Homo sapiens), sequence (P07949 whole entry): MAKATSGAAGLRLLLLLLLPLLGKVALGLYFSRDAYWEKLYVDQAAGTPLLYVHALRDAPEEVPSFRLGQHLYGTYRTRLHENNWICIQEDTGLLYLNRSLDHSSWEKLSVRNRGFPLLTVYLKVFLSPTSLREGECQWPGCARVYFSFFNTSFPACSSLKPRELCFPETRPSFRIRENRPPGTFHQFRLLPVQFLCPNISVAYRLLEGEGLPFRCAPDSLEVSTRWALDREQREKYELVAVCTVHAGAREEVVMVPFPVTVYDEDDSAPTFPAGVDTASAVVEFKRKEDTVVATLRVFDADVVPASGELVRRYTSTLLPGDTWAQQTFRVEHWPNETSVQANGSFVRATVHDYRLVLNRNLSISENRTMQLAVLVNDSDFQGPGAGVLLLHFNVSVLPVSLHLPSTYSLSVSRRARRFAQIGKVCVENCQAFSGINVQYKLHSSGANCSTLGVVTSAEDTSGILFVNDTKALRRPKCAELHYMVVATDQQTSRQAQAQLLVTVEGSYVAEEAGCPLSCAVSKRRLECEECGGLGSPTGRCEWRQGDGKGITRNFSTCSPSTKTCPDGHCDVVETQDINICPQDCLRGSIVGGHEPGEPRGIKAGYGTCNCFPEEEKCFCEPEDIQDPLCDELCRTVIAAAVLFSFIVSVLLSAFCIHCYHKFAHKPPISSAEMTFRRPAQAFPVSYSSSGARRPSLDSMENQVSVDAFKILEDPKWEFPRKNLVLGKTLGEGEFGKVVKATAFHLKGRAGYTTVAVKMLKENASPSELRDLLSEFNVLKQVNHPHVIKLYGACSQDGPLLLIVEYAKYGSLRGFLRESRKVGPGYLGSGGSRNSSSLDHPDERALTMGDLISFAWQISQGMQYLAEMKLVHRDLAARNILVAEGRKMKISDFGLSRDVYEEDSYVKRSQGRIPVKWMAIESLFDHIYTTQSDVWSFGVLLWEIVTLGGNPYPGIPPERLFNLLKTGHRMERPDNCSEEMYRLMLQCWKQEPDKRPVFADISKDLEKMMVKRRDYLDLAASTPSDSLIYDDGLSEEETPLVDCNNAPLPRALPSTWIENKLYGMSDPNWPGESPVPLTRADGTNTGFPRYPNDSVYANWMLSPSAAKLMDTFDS
# 5'-AMP-activated protein kinase catalytic subunit alpha-2 (Homo sapiens), sequence (P54646 whole entry, looked up): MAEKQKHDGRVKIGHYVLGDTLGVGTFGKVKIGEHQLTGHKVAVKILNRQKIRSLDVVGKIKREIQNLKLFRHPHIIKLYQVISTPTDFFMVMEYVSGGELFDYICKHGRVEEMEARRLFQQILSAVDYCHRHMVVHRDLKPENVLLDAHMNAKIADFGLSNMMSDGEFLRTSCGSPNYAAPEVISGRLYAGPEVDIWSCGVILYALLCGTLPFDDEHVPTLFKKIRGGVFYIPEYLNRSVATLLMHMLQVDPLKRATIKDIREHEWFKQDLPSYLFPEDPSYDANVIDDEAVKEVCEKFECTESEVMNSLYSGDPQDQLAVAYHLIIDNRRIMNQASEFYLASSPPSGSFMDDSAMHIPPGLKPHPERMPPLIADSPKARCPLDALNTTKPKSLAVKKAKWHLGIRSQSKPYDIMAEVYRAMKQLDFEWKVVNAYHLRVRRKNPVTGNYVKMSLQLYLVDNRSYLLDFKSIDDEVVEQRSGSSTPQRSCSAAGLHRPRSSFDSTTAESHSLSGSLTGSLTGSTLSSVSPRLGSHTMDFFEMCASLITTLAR
# Ribosomal protein S6 kinase alpha-4 (Homo sapiens), sequence (O75676 whole entry, looked up, the tested form may be a part): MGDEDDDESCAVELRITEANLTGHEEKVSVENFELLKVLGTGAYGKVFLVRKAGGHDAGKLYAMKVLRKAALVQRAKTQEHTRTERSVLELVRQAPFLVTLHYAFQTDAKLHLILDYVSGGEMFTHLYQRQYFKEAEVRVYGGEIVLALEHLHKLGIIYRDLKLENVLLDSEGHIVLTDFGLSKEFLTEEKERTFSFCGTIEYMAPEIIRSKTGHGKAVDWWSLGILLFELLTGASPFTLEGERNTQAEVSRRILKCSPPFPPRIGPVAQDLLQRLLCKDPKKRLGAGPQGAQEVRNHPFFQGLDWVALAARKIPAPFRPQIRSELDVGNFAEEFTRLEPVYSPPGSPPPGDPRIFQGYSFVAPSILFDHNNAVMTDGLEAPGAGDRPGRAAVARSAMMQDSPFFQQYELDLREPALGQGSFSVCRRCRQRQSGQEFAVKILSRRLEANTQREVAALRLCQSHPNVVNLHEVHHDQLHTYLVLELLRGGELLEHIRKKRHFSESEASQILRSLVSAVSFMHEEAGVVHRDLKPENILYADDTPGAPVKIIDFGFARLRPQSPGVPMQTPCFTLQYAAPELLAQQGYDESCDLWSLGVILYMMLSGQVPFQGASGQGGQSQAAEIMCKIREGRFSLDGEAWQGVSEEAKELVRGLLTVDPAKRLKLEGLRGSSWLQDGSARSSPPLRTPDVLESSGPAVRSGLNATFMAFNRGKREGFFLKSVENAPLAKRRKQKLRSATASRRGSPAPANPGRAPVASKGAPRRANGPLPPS
# Mitogen-activated protein kinase kinase kinase 11 (Homo sapiens), sequence (Q16584 whole entry, looked up): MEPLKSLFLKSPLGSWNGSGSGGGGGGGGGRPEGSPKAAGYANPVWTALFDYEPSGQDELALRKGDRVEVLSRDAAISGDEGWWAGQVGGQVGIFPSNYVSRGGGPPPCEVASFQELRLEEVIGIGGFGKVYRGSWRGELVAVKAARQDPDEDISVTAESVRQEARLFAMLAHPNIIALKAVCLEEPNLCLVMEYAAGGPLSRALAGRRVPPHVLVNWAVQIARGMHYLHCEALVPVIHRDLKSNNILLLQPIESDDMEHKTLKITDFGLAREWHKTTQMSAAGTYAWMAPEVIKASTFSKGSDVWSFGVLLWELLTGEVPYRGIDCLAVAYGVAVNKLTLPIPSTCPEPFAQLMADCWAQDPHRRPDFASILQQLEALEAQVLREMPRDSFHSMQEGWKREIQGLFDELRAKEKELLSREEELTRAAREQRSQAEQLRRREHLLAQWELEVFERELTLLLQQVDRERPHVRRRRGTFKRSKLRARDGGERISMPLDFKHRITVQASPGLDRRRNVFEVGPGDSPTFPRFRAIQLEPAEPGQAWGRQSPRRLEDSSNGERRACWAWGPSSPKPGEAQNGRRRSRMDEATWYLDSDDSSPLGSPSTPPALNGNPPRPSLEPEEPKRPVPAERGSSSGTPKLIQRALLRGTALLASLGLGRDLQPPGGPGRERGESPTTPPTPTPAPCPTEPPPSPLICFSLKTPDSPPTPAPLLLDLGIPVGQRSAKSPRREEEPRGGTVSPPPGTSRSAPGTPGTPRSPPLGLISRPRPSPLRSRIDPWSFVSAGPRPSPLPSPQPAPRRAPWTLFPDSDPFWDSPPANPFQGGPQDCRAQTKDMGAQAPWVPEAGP
# Epidermal growth factor receptor (Homo sapiens), P00533 [L858R], sequence (P00533 whole entry L858R): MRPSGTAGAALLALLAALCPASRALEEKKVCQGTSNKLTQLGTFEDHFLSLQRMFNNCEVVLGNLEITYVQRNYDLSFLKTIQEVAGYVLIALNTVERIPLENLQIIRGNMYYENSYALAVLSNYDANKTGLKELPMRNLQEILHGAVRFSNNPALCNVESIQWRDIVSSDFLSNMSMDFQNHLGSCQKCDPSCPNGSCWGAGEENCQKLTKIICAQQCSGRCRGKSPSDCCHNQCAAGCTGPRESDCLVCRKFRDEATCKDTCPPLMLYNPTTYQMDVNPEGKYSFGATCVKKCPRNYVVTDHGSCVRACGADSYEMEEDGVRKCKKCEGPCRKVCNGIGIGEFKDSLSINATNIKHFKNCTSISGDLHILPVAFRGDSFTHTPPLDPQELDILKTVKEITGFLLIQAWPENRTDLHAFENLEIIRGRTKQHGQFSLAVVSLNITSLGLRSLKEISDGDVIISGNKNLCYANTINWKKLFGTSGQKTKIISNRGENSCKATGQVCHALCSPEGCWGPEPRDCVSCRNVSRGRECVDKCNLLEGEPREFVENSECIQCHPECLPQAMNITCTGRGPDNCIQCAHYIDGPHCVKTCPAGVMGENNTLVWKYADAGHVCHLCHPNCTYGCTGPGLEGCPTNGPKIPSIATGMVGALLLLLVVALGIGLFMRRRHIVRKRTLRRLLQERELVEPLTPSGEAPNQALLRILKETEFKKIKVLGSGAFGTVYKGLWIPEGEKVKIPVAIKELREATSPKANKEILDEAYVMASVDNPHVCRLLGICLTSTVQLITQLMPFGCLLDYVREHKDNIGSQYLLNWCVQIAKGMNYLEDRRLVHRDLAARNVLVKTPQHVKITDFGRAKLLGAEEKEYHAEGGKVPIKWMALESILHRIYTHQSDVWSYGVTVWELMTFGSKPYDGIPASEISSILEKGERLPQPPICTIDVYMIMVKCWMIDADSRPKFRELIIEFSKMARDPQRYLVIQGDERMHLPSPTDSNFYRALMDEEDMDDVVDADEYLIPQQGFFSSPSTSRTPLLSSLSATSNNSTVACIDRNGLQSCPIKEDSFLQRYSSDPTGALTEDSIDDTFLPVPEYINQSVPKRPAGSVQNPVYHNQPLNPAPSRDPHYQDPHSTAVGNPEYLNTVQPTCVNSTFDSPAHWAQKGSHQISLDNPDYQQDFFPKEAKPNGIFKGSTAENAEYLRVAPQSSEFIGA
compound,measurement,setting,value
CS(=O)(=O)CCCOc1cccc2c1ccn2-c1ccnc(N[C@H]2CC[C@H](C(=O)N3CCC(O)CC3)CC2)n1,inhibition,[1],> 85%
O[C@H]1CC[C@H](Nc2nccc(-n3ccc4ccccc43)n2)CC1,inhibition,[2],< 50%
same,inhibition,[1],97%
same,inhibition,[3],< 50%
same,inhibition,[4],< 50%
same,inhibition,[5],< 50%
same,inhibition,[6],< 50%
same,inhibition,[7],< 50%
same,inhibition,[8],< 50%
same,inhibition,[9],< 50%
O[C@H]1CC[C@H](Nc2nccc(-n3nnc4ccccc43)n2)CC1,inhibition,[2],< 50%
same,inhibition,[1],99%
same,inhibition,[3],< 50%
same,inhibition,[4],< 50%
same,inhibition,[5],86%
same,inhibition,[6],74%
same,inhibition,[7],< 50%
same,inhibition,[8],94%
same,inhibition,[9],< 50%
O[C@H]1CC[C@H](Nc2nccc(-n3ncc4ccccc43)n2)CC1,inhibition,[2],< 50%
same,inhibition,[1],99%
same,inhibition,[3],< 50%
same,inhibition,[4],< 50%
same,inhibition,[5],91%
same,inhibition,[6],< 50%
same,inhibition,[7],< 50%
same,inhibition,[8],< 50%
same,inhibition,[9],< 50%
O[C@H]1CC[C@H](Nc2nccc(-c3n[nH]c4ccccc34)n2)CC1,inhibition,[2],88%
same,inhibition,[3],< 50%
same,inhibition,[4],< 50%
same,inhibition,[6],89%
same,inhibition,[9],94%
